From publication PMC4364164 (International Journal of Nanomedicine, 2015)

What was measured:
U-87 MG cells [1] = test: MTT assay for cell viability, U-87 MG; format: cell-based, human; conditions: for cell death induced: positive control, data not shown
Outline: (§1)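 Seeded in 96-well plates: SH-SY5Y at 8,000/well, U-87 MG at 5,000/well. Exposed 20 h to test compound 0.5–15 μM or equal-volume PBS vehicle; H2O2 400 or 800 μM as positive control. MTT 0.5 mg/mL for 3 h at 37°C. Formazan dissolved in isopropanol with 0.1 M HCl; optical density at 590 nm. Mean ± SE of five separate incubations.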

SH-SY5Y cells [2] = test: MTT assay for cell viability, SH-SY5Y; format: cell-based, human; conditions: for cell death induced: positive control, data not shown
Outline: as §1

brain homogenates [3] = test: Mitochondrial respiration rate in brain homogenate after in vivo administration; conditions: rat brain homogenate; intravenous 40 μg/100 g, 3.5 hours; three rats
Outline: (§2)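 Same iv dosing (40 μg/100 g, PBS vehicle, three rats, sampled at 3.5 h). Homogenate (300 μg protein) in 1 mL buffer: 80 mM KCl, 50 mM HEPES, 1 mM EGTA, 5 mM KH2PO4, 2 mM MgCl2, 1% BSA, pH 7.4. Added 4 μM rotenone and 5 mM succinate; basal without ADP, stimulated with 200 μM ADP; respiratory control ratio derived. Clark electrode at 37°C; 1 mM KCN added. Triplicate runs.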

liver homogenates [4] = test: Cytochrome oxidase activity; format: in vivo; conditions: rat liver homogenate; intravenous 40 μg/100 g, 3.5 hours; three rats
Outline: (§3)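 Male Wistar rats (250–300 g), three per group, given a single iv dose of NBD-peptide 40 μg/100 g or PBS vehicle. Zoletil anaesthesia, decapitation at 3.5 h. Tissue homogenised 1:5 w/v in mannitol/sucrose/Tris/EDTA/EGTA/1% BSA medium, pH 7.4. Diluted 1:2 with Lubrol, 30 min on ice. Cytochrome oxidase assayed polarographically (Clark electrode, 37°C), with 1 mM KCN control. Mean ± SE of three rats; triplicate runs.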

blood–brain barrier = test: Immunofluorescence analysis of brain sections; format: in vivo; conditions: rat, intravenous 40 μg/100 g, 3.5 hours
Outline: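 Same rats dosed iv at 40 μg/100 g, sampled at 3.5 h. Brains Bouin-fixed and paraffin-embedded; sections dewaxed, citrate (pH 6.0) microwave unmasking at 96°C. Stained with anti-BBB SMI-71, anti-GFAP or anti-tubulin III and 594-nm secondaries; imaged at 488/515 and 594/618 nm. Deconvolved, nMDP colocalisation. Outside/inside-vessel fluorescence per ROI area over ten sections, n=3 per group; two-tailed unpaired t-test.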

U-87 MG cells [5] = test: Maximal oxidative capacity; format: cell-based, human; conditions: regardless of the concentration used, 20 hours, five separate incubations (Figure 1D)
U-87 MG cells [6] = test: Spectrofluorimetric analysis of internalized peptide, U-87 MG; format: cell-based, human; conditions: concentration not given
liver homogenates [7] = test: Mitochondrial respiration rate in liver homogenate after in vivo administration; conditions: rat liver homogenate; intravenous 40 μg/100 g, 3.5 hours; three rats
Outline: as §2

liver = test: Fluorescence histological analysis ex vivo, liver; format: in vivo; conditions: rat, single intravenous administration of gH625-NBD 40 μg/100 g body weight, 3.5 hours
Outline: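 Male Wistar rats (250–300 g; n=3 per group) got one iv dose of NBD-labelled test peptide, 40 μg/100 g, or PBS vehicle. After 3.5 h: ip Zoletil anaesthesia, then decapitation. Liver dissected. Half was fixed in Bouin's fluid 24 h and paraffin-embedded. 7 μm sections treated with 0.1% Sudan Black B in 70% ethanol 20 min against autofluorescence, then hemallum-stained and imaged for green fluorescence.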

brain homogenates [8] = test: Cytochrome oxidase activity; format: in vivo; conditions: rat brain homogenate; intravenous 40 μg/100 g, 3.5 hours; three rats
Outline: as §3

U-87 MG cells [9] = test: Cellular uptake by fluorescence microscopy, U-87 MG; format: cell-based, human; conditions: 1 or 5 μM (Figure 2: 5 μM), 2 hours, NBD fluorescence, fixed cells
Outline: (§4)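 NBD-labelled peptide (N-terminal) in PBS. Cells grown in DMEM with 10% FBS, 2 mM L-glutamine, penicillin and streptomycin at 37°C in 5% CO2. Seeded at 60,000/well on four-well chamber slides, then exposed to 1 or 5 μM for 2 h. Fixed in ice-cold methanol for 10 min and mounted in glycerol/PBS 1:1. Imaged on NBD (λem 515 nm) and DAPI (λex 350/λem 461 nm) channels.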

SH-SY5Y cells [10] = test: Maximal oxidative capacity; format: cell-based, human; conditions: 0–15 μM, 20 hours, Clark-type oxygen electrode 37°C, five separate incubations (Figure 1C)
SH-SY5Y cells [11] = test: Cellular uptake by fluorescence microscopy, SH-SY5Y; format: cell-based, human; conditions: 1 or 5 μM (Figure 2: 5 μM), 2 hours, NBD fluorescence, fixed cells
Outline: as §4

brain = test: Fluorescence histological analysis ex vivo, brain; format: in vivo; conditions: rat, single intravenous administration of gH625-NBD 40 μg/100 g body weight, 3.5 hours
Outline: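 Male Wistar rats (250–300 g; n=3 per group) got one iv dose of NBD-labelled test peptide, 40 μg/100 g, or PBS vehicle. After 3.5 h: ip Zoletil anaesthesia, then decapitation. Sagittal 10 μm sections: Bouin's fixation 24 h, paraffin, 0.1% Sudan Black B in 70% ethanol 20 min, hemallum. Co-stained for SMI-71 endothelial marker, GFAP or tubulin III (citrate pH 6.0 unmasking), colocalization by nMDP. Outside/inside-vessel fluorescence ratio from ≥10 slices.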

cells = conditions: NBD alone; cited from earlier work

OO [H2O2]
cell death induced (U-87 MG cells [1]; 400 μM): 22% | cell death induced (U-87 MG cells [1]; 800 μM): 52% | cell death induced (SH-SY5Y cells [2]; 400 μM): 30% | cell death induced (SH-SY5Y cells [2]; 800 μM): 45%

H-HGLASTLTRWAHYNALIRAFGGG-NH2 [gH625]
effect on respiratory control ratio (brain homogenates [3]): no changes | effect on maximal oxidative capacity (cytochrome oxidase activity) (liver homogenates [4]): not affected | effect on cell viability (MTT) (U-87 MG cells [1]; 0.5–15 μM, 20 hours, mean ± standard error of five separate incubations (Figure 1B)): no significant effect | colocalization with astrocytes surrounding the BBB (anti-GFAP, nMDP) (blood–brain barrier): little or no colocalization | colocalization with the endothelial BBB (anti-BBB SMI-71, nMDP) (blood–brain barrier): More colocalization | effect on maximal oxidative capacity (cytochrome oxidase activity) (U-87 MG cells [5]): ineffective | administered peptide taken up (U-87 MG cells [6]): more than 90% | effect on mitochondrial respiration rate (liver homogenates [7]): does not influence | distribution in liver (fluorescence histology) (liver): partly taken up by Kupffer cells | effect on maximal oxidative capacity (cytochrome oxidase activity) (brain homogenates [8]): not affected | cellular uptake by fluorescence microscopy (U-87 MG cells [9]): significant uptake | effect on maximal oxidative capacity (cytochrome oxidase activity) (SH-SY5Y cells [10]): did not significantly affect | cellular uptake by fluorescence microscopy (SH-SY5Y cells [11]): significant uptake | effect on cell viability (MTT) (SH-SY5Y cells [2]; 0.5–15 μM, 20 hours, mean ± standard error of five separate incubations (Figure 1A)): no significant effect | distribution in brain (fluorescence histology) (brain): reaches the BBB and accumulates in the extensions of nerve cells

7-nitrobenz-2-oxa-1,3-diazole-4-yl [NBD]
penetration into the cells (cells): almost unable to penetrate
